From ChEMBL document CHEMBL5357066, “Development of Novel Membrane Disrupting Lipoguanidine Compounds Sensitizing Gram-Negative Bacteria to Antibiotics” (ACS Med Chem Lett, 2024)
≈ marks a conversion by molar mass, not a printed value. One block for each compound: values may come before it.

How the values were obtained:
[1] = tested on: Acinetobacter baumannii; experiment: Synergistic antibacterial activity against Acinetobacter baumannii AYE assessed as rifampicin MIC at 30 microg/ml incubated for overnight by microbroth dilution checkerboard assay; type: functional; conditions: dose 30 µg/ml
[2] = tested on: Klebsiella pneumoniae; experiment: Synergistic antibacterial activity against Klebsiella pneumoniae NCTC 13368 assessed as rifampicin MIC at 30 microg/ml incubated for overnight by microbroth dilution checkerboard assay; type: functional; conditions: dose 30 µg/ml
[3] = tested on: Pseudomonas aeruginosa; experiment: Synergistic antibacterial activity against Pseudomonas aeruginosa PAO1 assessed as rifampicin MIC at 30 microg/ml incubated for overnight by microbroth dilution checkerboard assay; type: functional; conditions: dose 30 µg/ml
Outline: (§1)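 Fixed-concentration combination MIC in TSB. The first agent was set in a two-fold dilution series (100 µL/well), then 50 µL/well of the second agent at a fixed concentration was added; PMBN was fixed at 30 µg/mL. Bacteria at OD 0.02 (50 µL) went into 150 µL of compounds, overnight at 37 °C. MIC was the lowest concentration without visible growth (<0.1 OD600).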

[4] = tested on: Escherichia coli; experiment: Synergistic antibacterial activity against Escherichia coli NCTC 12923 assessed as rifampicin MIC at 30 microg/ml incubated for overnight by microbroth dilution checkerboard assay; type: functional; conditions: dose 30 µg/ml
[5] = tested on: Acinetobacter baumannii; experiment: Synergistic antibacterial activity against Acinetobacter baumannii ATCC 17978 assessed as rifampicin MIC at 30 microg/ml incubated for overnight by microbroth dilution checkerboard assay; type: functional; conditions: dose 30 µg/ml
[6] = tested on: Pseudomonas aeruginosa; experiment: Synergistic antibacterial activity against Pseudomonas aeruginosa NCTC 13437 assessed as rifampicin MIC at 30 microg/ml incubated for overnight by microbroth dilution checkerboard assay; type: functional; conditions: dose 30 µg/ml; outline: as §1
[7] = tested on: Klebsiella pneumoniae; experiment: Synergistic antibacterial activity against Klebsiella pneumoniae M6 assessed as rifampicin MIC at 30 microg/ml incubated for overnight by microbroth dilution checkerboard assay; type: functional; conditions: dose 30 µg/ml
[8] = tested on: Erythrocyte; experiment: Hemolytic activity in human Red blood cells at 512 microg/ml measured after 1 hrs by absorbance based assay; type: toxicity, cell-based; conditions: dose 512 µg/ml
Outline: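 Titrations in PBS were incubated with freshly collected human red blood cells for 1 h at 37 °C. Controls were 0.1% Triton-X-100 (full lysis) and PBS alone (no lysis). After centrifugation, supernatant OD550 was read. % haemolysis = (AP−AB)/(AC−AB)×100. Data are means and standard error of three biological replicates.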

[9] = tested on: Acinetobacter baumannii; experiment: Synergistic antibacterial activity against Acinetobacter baumannii ATCC 17978 assessed as rifampicin MIC at <=0.25 times MIC incubated for overnight by microbroth dilution checkerboard assay; type: functional
Outline: (§2)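 Checkerboard microdilution under MIC conditions (TSB, overnight, 37 °C). Two-fold series of each agent were combined on one plate before bacteria were added, and single-agent MICs were measured on the same plate. FIC = sum of combination MIC/alone MIC for each agent, taken from the most synergistic well. Three independent repeats, mean ± SD. ≤0.5 was taken as strong synergy and 0.5–<1 as weak.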

[10] = tested on: Pseudomonas aeruginosa; experiment: Synergistic antibacterial activity against Pseudomonas aeruginosa NCTC 13437 assessed as novobiocin MIC at <=0.25 times MIC incubated for overnight by microbroth dilution checkerboard assay; type: functional
Outline: (§3)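 Checkerboard microdilution in Tryptic Soy Broth, run like the MIC assay. Overnight TSB cultures were back-diluted to OD 0.01 and added 1:1 to the combined two-fold series of both agents, then incubated overnight at 37 °C. Growth/no-growth was called at <0.1 OD600. MICs alone were read on the same plates. FIC index came from the most synergistic well; three independent repeats, mean ± SD.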

[11] = tested on: Escherichia coli; experiment: Synergistic antibacterial activity against Escherichia coli NCTC 12923 assessed as fold change in rifampicin MIC at <=0.25 times MIC incubated for overnight by microbroth dilution checkerboard assay relative to rifampicin alone; type: functional; outline: as §2
[12] = tested on: Pseudomonas aeruginosa; experiment: Synergistic antibacterial activity against Pseudomonas aeruginosa PAO1 assessed as rifampicin MIC at <=0.25 times MIC incubated for overnight by microbroth dilution checkerboard assay; type: functional; outline: as §3
[13] = tested on: Klebsiella pneumoniae; experiment: Synergistic antibacterial activity against […] Klebsiella pneumoniae M6 assessed as novobiocin MIC at <=0.25 times MIC incubated for overnight by microbroth dilution checkerboard assay; type: functional
Outline: (§4)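 Checkerboard run under the MIC conditions (TSB, overnight, 37 °C). Antibiotic and lipoguanidine 2-fold series were combined on one plate before bacteria were added. Growth/no-growth was scored as for the MIC (<0.1 OD600). Single-agent MICs were measured on the same plates. Three independent repeats were done.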

[14] = tested on: Escherichia coli; experiment: Synergistic antibacterial activity against Escherichia coli NCTC 12923 assessed as fold change in novobiocin MIC at <=0.25 times MIC incubated for overnight by microbroth dilution checkerboard assay relative to novobiocin alone; type: functional; outline: as §2
[15] = tested on: Pseudomonas aeruginosa; experiment: Synergistic antibacterial activity against Pseudomonas aeruginosa PAO1 assessed as fold change in novobiocin MIC at <=0.25 times MIC incubated for overnight by microbroth dilution checkerboard assay relative to novobiocin alone; type: functional; outline: as §3
[16] = tested on: Klebsiella pneumoniae; experiment: Synergistic antibacterial activity against […] Klebsiella pneumoniae M6 assessed as rifampicin MIC at <=0.25 times MIC incubated for overnight by microbroth dilution checkerboard assay; type: functional; outline: as §4
[17] = tested on: Acinetobacter baumannii; experiment: Antibacterial activity against Acinetobacter baumannii AYE assessed as bacterial growth inhibition incubated for overnight by microbroth dilution method; type: functional
Outline: (§5)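 Broth microdilution in Tryptic Soy Broth. DMSO stocks were diluted in TSB as 2-fold series. Overnight TSB cultures were back-diluted to OD 0.01 and mixed 1:1 with compound. Incubation was overnight at 37 °C. MIC was the lowest concentration without visible growth (<0.1 OD600). DMSO vehicle was checked at equivalent concentrations.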

[18] = tested on: Klebsiella pneumoniae; experiment: Antibacterial activity against ESBL Klebsiella pneumoniae NCTC 13368 assessed as bacterial growth inhibition incubated for overnight by microbroth dilution method
[19] = tested on: Acinetobacter baumannii; experiment: Synergistic antibacterial activity against Acinetobacter baumannii ATCC 17978 assessed as fold change in novobiocin MIC at <=0.25 times MIC incubated for overnight by microbroth dilution checkerboard assay relative to novobiocin alone; type: functional; outline: as §2
[20] = tested on: Pseudomonas aeruginosa; experiment: Antibacterial activity against Pseudomonas aeruginosa NCTC 13437 assessed as bacterial growth inhibition incubated for overnight by microbroth dilution method; type: functional; outline: as §5
[21] = tested on: Acinetobacter baumannii; experiment: Synergistic antibacterial activity against Acinetobacter baumannii ATCC 17978 assessed as fold change in rifampicin MIC at <=0.25 times MIC incubated for overnight by microbroth dilution checkerboard assay relative to rifampicin alone; type: functional; outline: as §2
[22] = tested on: Acinetobacter baumannii; experiment: Synergistic antibacterial activity against Acinetobacter baumannii AYE assessed as fold change in rifampicin MIC at <=0.25 times MIC incubated for overnight by microbroth dilution checkerboard assay relative to rifampicin alone; type: functional; outline: as §2
[23] = tested on: Acinetobacter baumannii; experiment: Synergistic antibacterial activity against Acinetobacter baumannii ATCC 17978 assessed as novobiocin MIC at <=0.25 times MIC incubated for overnight by microbroth dilution checkerboard assay; type: functional; outline: as §2
[24] = tested on: Klebsiella pneumoniae; experiment: Synergistic antibacterial activity against Klebsiella pneumoniae NCTC 13368 assessed as rifampicin MIC at <=0.25 times MIC incubated for overnight by microbroth dilution checkerboard assay; type: functional; outline: as §2
[25] = tested on: Pseudomonas aeruginosa; experiment: Synergistic antibacterial activity against Pseudomonas aeruginosa NCTC 13437 assessed as fold change in rifampicin MIC at <=0.25 times MIC incubated for overnight by microbroth dilution checkerboard assay relative to rifampicin alone; type: functional; outline: as §3
[26] = tested on: Acinetobacter baumannii; experiment: Synergistic antibacterial activity against Acinetobacter baumannii AYE assessed as fold change in novobiocin MIC at <=0.25 times MIC incubated for overnight by microbroth dilution checkerboard assay relative to novobiocin alone; type: functional; outline: as §2
[27] = tested on: Pseudomonas aeruginosa; experiment: Synergistic antibacterial activity against Pseudomonas aeruginosa PAO1 assessed as fold change in rifampicin MIC at <=0.25 times MIC incubated for overnight by microbroth dilution checkerboard assay relative to rifampicin alone; type: functional; outline: as §3
[28] = tested on: Pseudomonas aeruginosa; experiment: Synergistic antibacterial activity against Pseudomonas aeruginosa PAO1 assessed as novobiocin MIC at <=0.25 times MIC incubated for overnight by microbroth dilution checkerboard assay; type: functional; outline: as §3
[29] = tested on: Klebsiella pneumoniae; experiment: Synergistic antibacterial activity against […] Klebsiella pneumoniae NCTC 13368 assessed as novobiocin MIC at <=0.25 times MIC incubated for overnight by microbroth dilution checkerboard assay; type: functional; outline: as §4
[30] = tested on: Acinetobacter baumannii; experiment: Synergistic antibacterial activity against Acinetobacter baumannii AYE assessed as rifampicin MIC at <=0.25 times MIC incubated for overnight by microbroth dilution checkerboard assay; type: functional; outline: as §2
[31] = tested on: Klebsiella pneumoniae; experiment: Synergistic antibacterial activity against Klebsiella pneumoniae M6 assessed as fold change in novobiocin MIC at <=0.25 times MIC incubated for overnight by microbroth dilution checkerboard assay relative to novobiocin alone; type: functional; outline: as §2
[32] = tested on: Klebsiella pneumoniae; experiment: Synergistic antibacterial activity against Klebsiella pneumoniae NCTC 13368 assessed as fold change in rifampicin MIC at <=0.25 times MIC incubated for overnight by microbroth dilution checkerboard assay relative to rifampicin alone; type: functional; outline: as §4
[33] = tested on: Acinetobacter baumannii; experiment: Synergistic antibacterial activity against Acinetobacter baumannii AYE assessed as novobiocin MIC at <=0.25 times MIC incubated for overnight by microbroth dilution checkerboard assay; type: functional; outline: as §2
[34] = tested on: Escherichia coli; experiment: Synergistic antibacterial activity against Escherichia coli NCTC 12923 assessed as rifampicin MIC at <=0.25 times MIC incubated for overnight by microbroth dilution checkerboard assay; type: functional; outline: as §2
[35] = tested on: Escherichia coli; experiment: Synergistic antibacterial activity against Escherichia coli NCTC 12923 assessed as novobiocin MIC at <=0.25 times MIC incubated for overnight by microbroth dilution checkerboard assay; type: functional; outline: as §2
[36] = tested on: Klebsiella pneumoniae; experiment: Antibacterial activity against Klebsiella pneumoniae M6 assessed as bacterial growth inhibition incubated for overnight by microbroth dilution method
[37] = tested on: Pseudomonas aeruginosa; experiment: Synergistic antibacterial activity against Pseudomonas aeruginosa NCTC 13437 assessed as fold change in novobiocin MIC at <=0.25 times MIC incubated for overnight by microbroth dilution checkerboard assay relative to novobiocin alone; type: functional; outline: as §2
[38] = tested on: Escherichia coli; experiment: Antibacterial activity against Escherichia coli NCTC 12923 assessed as bacterial growth inhibition incubated for overnight by microbroth dilution method; type: functional; outline: as §5
[39] = tested on: Klebsiella pneumoniae; experiment: Synergistic antibacterial activity against Klebsiella pneumoniae NCTC 13368 assessed as fold change in novobiocin MIC at <=0.25 times MIC incubated for overnight by microbroth dilution checkerboard assay relative to novobiocin alone; type: functional; outline: as §2
[40] = tested on: Pseudomonas aeruginosa; experiment: Synergistic antibacterial activity against Pseudomonas aeruginosa NCTC 13437 assessed as rifampicin MIC at <=0.25 times MIC incubated for overnight by microbroth dilution checkerboard assay; type: functional; outline: as §3
[41] = tested on: Pseudomonas aeruginosa; experiment: Antibacterial activity against Pseudomonas aeruginosa PAO1 assessed as bacterial growth inhibition incubated for overnight by microbroth dilution method; type: functional; outline: as §5
[42] = tested on: Acinetobacter baumannii; experiment: Antibacterial activity against Acinetobacter baumannii ATCC 17978 assessed as bacterial growth inhibition incubated for overnight by microbroth dilution method; type: functional; outline: as §5

- MIC [1]: 0.25 µg/mL
- MIC [2]: 1 µg/mL
- MIC [3]: ≤ 0.125 µg/mL
- MIC [4]: ≤ 0.125 µg/mL
- MIC [5]: ≤ 0.125 µg/mL
- MIC [6]: ≤ 0.125 µg/mL
- MIC [7]: 0.5 µg/mL
SMILES: CC(C)C[C@@H]1NC(=O)[C@@H](Cc2ccccc2)NC(=O)[C@H](CCN)NC(=O)[C@@H](NC(=O)[C@H](CCN)NC(=O)[C@@H](N)[C@@H](C)O)CCNC(=O)[C@H]([C@@H](C)O)NC(=O)[C@@H](CCN)NC(=O)[C@H](CCN)NC1=O

SMILES: CCCCCCCCCCNC(=N)NCCCCNC(=N)N
- Activity [8]: Toxic
- MIC [9]: ≤ 0.125 µg/mL
- MIC [10]: 4 µg/mL
- fold change (FC) [11]: >=4
- MIC [12]: 2 µg/mL
- MIC [13]: 1 µg/mL
- fold change (FC) [14]: >=4
- fold change (FC) [15]: >=4
- MIC [16]: ≤ 0.125 µg/mL
- MIC [17]: > 128 µg/mL
- MIC [18]: > 128 µg/mL
- fold change (FC) [19]: >=4
- MIC [20]: > 128 µg/mL
- fold change (FC) [21]: >=4
- fold change (FC) [22]: >=4
- MIC [23]: 0.125 µg/mL
- MIC [24]: ≤ 0.125 µg/mL
- fold change (FC) [25]: >=4
- fold change (FC) [26]: >=4
- fold change (FC) [27]: >=4
- MIC [28]: 4 µg/mL
- MIC [29]: 8 µg/mL
- MIC [30]: ≤ 0.125 µg/mL
- fold change (FC) [31]: >=4
- fold change (FC) [32]: >=4
- MIC [33]: 0.125 µg/mL
- MIC [34]: ≤ 0.125 µg/mL
- MIC [35]: 2 µg/mL
- MIC [36]: > 128 µg/mL
- fold change (FC) [37]: >=4
- MIC [38]: 64 µg/mL (≈ 205 µM)
- fold change (FC) [39]: >=4
- MIC [40]: ≤ 0.125 µg/mL
- MIC [41]: 64 µg/mL (≈ 205 µM)
- MIC [42]: > 128 µg/mL
